The EternaBench riboswitch data

Test system: MS2 coat protein
Test: apparent Kd, MS2 coat protein; higher = weaker binding; RNA-MaP array; FMN 200 µM where present
How it was run: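 Designs were transcribed by stalled E. coli RNA polymerase on Illumina sequencing-chip clusters. They were titrated with SNAP-549-labelled MS2 coat protein from 0.7 or 1.5 nM, doubling to 3 µM, in 100 mM Tris-HCl pH 7.5, 80 mM KCl, 4 mM MgCl2, BSA, DTT, yeast tRNA and Tween-20, without and then with constant ligand. The apparent Kd is the median of filtered per-cluster fits after normalisation of green signal to red-channel RNA signal and control-cluster median Fmax.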

[1] = designed as: OFF switch for flavin mononucleotide, no ligand
[2] = ligand present: flavin mononucleotide, designed as: OFF switch for flavin mononucleotide
[3] = designed as: ON switch for flavin mononucleotide, no ligand
[4] = ligand present: flavin mononucleotide, designed as: ON switch for flavin mononucleotide

Sequence | apparent Kd [1] | apparent Kd [2] | apparent Kd [3] | apparent Kd [4]
GUGAAGGUAGGAUAUACGAUAAUAUAGGGUAGAUAUAUAACACAUGAGGAUCACCCAUGUAGAAGGACCAAGUG | 46.3 nM | 110 nM |  | 
AGCUAGUCAGGAUAUACGUGCAUGUCAAAAGACGUGAAGGGACAUGAGGAUCACCCAUGUAGAAGGGACUAGCA | 54.5 nM | 231 nM |  | 
ACAUGAGGAUCACCCAUGUAUUACAUGGUUAAGUUUAUUAACAGAAGGCGAAAAUACCACUUUUUCGAGGAUAUGUUUUCUAUA | 47.4 nM | 61.6 nM |  | 
UUAAGCAAGGAGAAGGCCCAGGUGGGCCAUCACAUGAGGAUCACCCAUGUGGGAGGAUAUCCGGGCCCACGCUUAUCCGCGGGC | 7.6 nM | 12.6 nM |  | 
UUACCUUAUGAGAAGGCGGUCAUGAAACAUGAUCGAGGAUAUCAUGUAAACAUGAGGAUCACCCAUGUAUGGGUAUUAUGGUAU |  |  | 142 nM | 27.3 nM
GUGGUGCAUAUACGUGGAUGUACAUGAGGAUCACCCAUGUAAGAGGAUAUGCGGAUACUAGCUCAGCAGAAGGCUUACAAAUAA | 16.1 nM | 73.8 nM |  | 
GAGCUCAAGCAGAAGGCCGUAUGUCAAUCGACAUGAGGAUCACCCAUGUAUGAGCUCGGCGUCGCGGAGGAUAUGCAGGCUCUA |  |  | 18.6 nM | 6.63 nM
UUCAGCUCGUGAGGAUAUACAUGUGCUGGAAACAGCACUAUUGAGUUCACAUGAGGAUCACCCAUGUAGAAGGCACGAGCUGAG | 15.2 nM | 27.9 nM |  | 
UGAGCGACCACAGGAUAUACUUGGUAAGACCGAGUAGAAGGGUGGAAGAGCGUGCAGUGACAUGAGGAUCACCCAUGUGGUUGU |  |  | 215 nM | 77.5 nM
CUGUGACGGUGCGCAAGUGGACGUAGAAGGGUCACAUGAGGAUCACCCAUGUGGGCCUGCUAUUGACAGGAUAUACGUUCGUAC | 5.28 nM | 5 nM |  | 
AAUGGGCAGCAGAAGGCAUGUCAUAAGACAUGAGGAUCACCCAUGUAGUUAAGGCGAAAGCCGCAUGAGGAUAUGCUGCCCUAA |  |  | 66 nM | 6.71 nM
AGCAUGCAGUAGGAUAUCGAUCCGCAAUAUGAACGAGAAGGACUGACAUGAGGAUCACCCAUGUGCGUCCUAGG | 16.5 nM | 19.7 nM |  | 
AAUAUGUUGCAGAAGGUUAUAUUUUUUUAGUACCUCAUGACAUGAGGAUCACCCAUGUUUUUGUUGAAGGAUAUGCAAUAUAUU | 17.1 nM | 14.3 nM |  | 
GGAUAGGACAGAGGAUAUACGUGCUAGAGAUACUAGCAGAAUUUCCUCACAUGAGGAUCACCCAUGUAGAAGGCUGUCCUAUCG | 12.2 nM | 216 nM |  | 
UUUCAGCAAGGAUAUACGGGCUGUGCUUUUCAUUUCUUACAACAUGAGGAUCACCCAUGUAGAAGGUGCAUCUU | 72.5 nM | 111 nM |  | 
GAGAUGUGAGGAUAUCUGGACCGUGGAAGAGCCACGGUCCGAGAGAAGGCACAUGAGGAUCACCCAUGUGAUGA | 38.4 nM | 171 nM |  | 
AAAUAAUUGUCAGGAUAUGGCAUGUAGACGAUGCCAGAAGGGACAUGAGGAUCACCCAUGUUGCUCAACACUGGGAGACGUAAG | 133 nM | 273 nM |  | 
UUCAGACAUGAGGAUCACCCAUGUGAGGAUAUGAUGCGAUCGUCGAAAGACGAUAGCAUCAGAAGGCACGUAUG | 82.9 nM | 135 nM |  | 
AAGAAGACAGGAUAUACAUGAAAGAAAGAAAAGAAAAGAAAACAUGAGGAUCACCCAUGUAGAAGGGUCAAGAA | 46.5 nM | 59.2 nM |  | 
AUACAUGAGGAUCACCCAUGUUACUGGGUCUAUAUAGAACGUAGAAGGAUGUUUAUACACAUAACAUAGGAUAUACAAUAUUGU |  | 30.9 nM |  | 
UCGACGAAAGUCGAACGAUGUAGCAGAAGGACAUGAGGAUCACCCAUGUCAGCUGUAACAGCCAUGUAGGAUAUGCUACAUCGC | 4.27 nM | 5.7 nM |  | 
GUCGUGUGAGGAUAUGGAUAGUAGCAGUGGCGGUCGGCGACCUAGAAGGCACAUGAGGAUCACCCAUGUAAGAG | 40.6 nM | 37.8 nM |  | 
CCUCUACAUGAGGAUCACCCAUGUGAGGAUAUGCGAGGCGCGCUCGAUGAGCACGCCGGUAGAAGGCAUGUGGU | 23.8 nM | 51.6 nM |  | 
AAAUAAACUACCAUAAUAUCCUCACAUGAGGAUCACCCAUGUCAGGAUAUUUGUCCUAAAAGGACAGAGAAGGGACGUGGUAGA | 5.43 nM | 11.1 nM |  | 

Sequence | apparent Kd [1] | apparent Kd [2] | apparent Kd [3] | apparent Kd [4]
AAUAUAAGAGCUGGUACUCAAAGAACAUGAGGAUCACCCAUGUAGGAUAUCAGCACGAUAAGUGCUGAGAAGGACAUCCAGCUC | 15.8 nM | 15.9 nM |  | 
AGACGGAGCUGAGGAUAUACAUGAGGAUCACCCAUGUAAGAUCUCCAGGAAACUGGAGAUCAAAAGUAGAAGGCAGCUCCGUCA | 15.1 nM | 23.1 nM |  | 
UUUUUGAAGCUUCGUCAAUACAGUUAGGAUAUGAGAGACAUGAGGAUCACCCAUGUGCAUGUUGAUUAGAAGGAACAACUAUCU | 14.2 nM | 12.7 nM |  | 
UAUAUUUUUAUAGGAUAUGGAUAUGAUGCAUAUCCAGAAGGGUGAUUAUAAUAUAAUCUAUACAUGAGGAUCACCCAUGUUUAU |  |  | 242 nM | 72 nM
GCCCGAUCCACGUUGGGCCCAGACAGAAGGGCACACGGUCUAAGUCACAUGAGGAUCACCCAUGUGCAGGAUAUGUCUCGACUC | 7.63 nM | 25.9 nM |  | 
AAAAAACAUGAGGAUCACCCAUGUAAAAAAAUGGGAGGAUAUACAAAAACAAAAAAAAAAGUAGAAGGCCUGAAAA |  |  | 387 nM | 63.8 nM
ACAUGAGGAUCACCCAUGUAUUUGUAGGAUAUACUGUAUUGUUUAUUACUCUAAUUAAUAUGUUUGUAGAAGGACAUUGCAUGA | 8.39 nM | 9.86 nM |  | 
AAAUAGCAUGAGGAUAUUGGACUGGAUUCAGUACGAGAAGGCAUGACAUGAGGAUCACCCAUGUUGUGUUGGGA | 19.7 nM | 44.8 nM |  | 
AGAUGACAAAGUCAUCUCUGACAGACAUGAGGAUCACCCAUGUAGGAUAUACUACUCAAAGAGUAGUAGAAGGACAUGUGUCUU | 33 nM | 95.7 nM |  | 
ACAUACUCUCGAGGAUAUCGUAUGGAAAAGAAACGAGAAGGCGAAUGUUAAUUUCUAAUACAUGACAUGAGGAUCACCCAUGUA |  |  | 30.4 nM | 27.3 nM
GCACUCAAGUUAGGAUAUGGAUCGGAAAACGAUCCAGAAGGAAUAUGGGAACAUGAGGAUCACCCAUGUUCCAGAAACGAGUGC |  |  | 62.5 nM | 30.4 nM
CGAUAUAUGAAGGGCGAACGCGCACAUGAGGAUCACCCAUGUAGAAGGCGAUCCGCAACGCGGAUCGAGGAUAUAUAGUAUACA | 37 nM | 33.8 nM |  | 
UCCGCAUCUGAGAAGGGAUCUCCGCGGAAGGGAUCAGGAUAUCGGACAUGAGGAUCACCCAUGUGCCGUUAAAGGACACCUGGU |  | 7.36 nM |  | 
UUUACGAAAGUCGAACGAUGUAGCAGAAGGACAUGAGGAUCACCCAUGUCAGCUGUAACAGCCAUGUAGGAUAUGCUACAUUUU | 5.37 nM | 6.12 nM |  | 
ACGACAAAAGUCGAACGAUGUAGCAGAAGGACAUGAGGAUCACCCAUGUAAAAUGUAACAGCCAUGUAGGAUAUGCAAAAUCGA | 37.7 nM | 159 nM |  | 
GCUGGACAAGGAUAUACAAUCGUGCUUCGGCACGUAAGGUCACAUGAGGAUCACCCAUGUAGAAGGUGUCCAGC | 23.8 nM | 157 nM |  | 
GACUGAUUGUAGAAGGUACUUAAUAAUAUUUAAUAACUCAUGUGACAUGAGGAUCACCCAUGUAGUAAGGAUAUACAUAUCUCA |  |  | 211 nM | 79.5 nM
ACAUGAGGAUCACCCAUGUUAAGCGAGGAUAUUUCACUGCACAUGAGGUUCGCCCAUGUCCUGCGGAAGAAGGUGCAAAUAAUU |  |  | 48.1 nM | 23.4 nM
AAGAUACAUGAGGAUCACCCAUGUCGAGAGAGACGAGGAUAUCUGAAUCGAUUAGAUUACGGAGAAGGCGUGAAAA |  |  | 31.5 nM | 25.6 nM
AAUUCGUCAGGAUAUGCAUGUAAUUGUUACAUUUCGCCGUUGCAGAAGGGACAUGAGGAUCACCCAUGUAAGUC | 32.8 nM | 34.9 nM |  | 
AAUAAACUCACAGGAUAUAGCAGAGGUCGCGUGUACUUACAGGCGACGAGGCUAGAAGGGUGACCACAUGAGGAUCACCCAUGU |  |  | 1010 nM | 113 nM
UUGUGCAAAGGAUAUACGUCCGACCUCGUGGAACUGAGAAUACAUGAGGAUCACCCAUGUAGAAGGUUGCCGAG | 11.7 nM | 15.1 nM |  | 
AUGGAUAUCACAGGAUAUGCCAUGGAUACCAUGGCAGAAGGGUGAUCCAUCCUAUGUAAAUACAUGAGGAUCACCCAUGUGUCC |  |  | 16.1 nM | 13.7 nM
GCGUUACAUGAGGAUCACCCAUGUGAGGAUAUGGUGCGGUACUGUCCUGUCGCGUACUCCAGAAGGCACGGGUG | 150 nM | 85.3 nM |  | 
